Assay results reported in publication PMC6044410 (Structure (London, England : 1993), 2017).
Where “and” joins values, the source holds several entries; their conditions need not be identical. Identical values can stand only once. Like-named read-outs stand apart in the source and are kept apart here. Each block holds one molecule with its values, some of them ahead of it. Square brackets hold non-standard residues; d marks the D form. Peptide text beside a SMILES is read from it. * marks the point of attachment. FITC = O=C1OC2(c3ccc(O)cc3Oc3cc(O)ccc32)c2ccc(NC(=S)*)cc21; pT = C[C@@H](OP(=O)(O)O)[C@H](N)C(=O)O; pS = N[C@@H](COP(=O)(O)O)C(=O)O

Experiments:
[1] = biological target: human TopBP1 BRCT5, 641-746 (UniProt Q92547); assay: fluorescence polarization titration; settings: reference: pSer304 peptide mock-treated without λ phosphatase; sites S304
GST-hTopBP1 BRCT5 WT = GST-hTopBP1 BRCT5 WT (Homo sapiens, UniProt Q92547); assay: Fluorescence polarization binding, GST-hBRCT5 WT
[2] = biological target: TopBP1 BRCT4/5, untagged and GST-tagged forms (Homo sapiens, UniProt Q92547); assay: Fluorescence polarization binding, untagged and GST-tagged TopBP1 forms compared
Procedure, shortened: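 Untagged BRCT4/5 was prepared by overnight PreScission cleavage of the GST fusion at 4 °C, then anion exchange at pH 7.0, glutathione-bead removal of GST, and gel filtration. Read-out was ex 485/em 538 nm; KD was curve-fitted and averaged over ≥3 measurements.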

GST-hBRCT5 M689A = GST-hBRCT5 M689A (Homo sapiens, UniProt Q92547, M689A); assay: Fluorescence polarization binding, GST-hBRCT5 M689A
[3] = biological target: T1, GST-human TopBP1 BRCT5 (641-746), wild type (human, UniProt Q92547 641-746); assay: fluorescence polarisation
[4] = biological target: human TopBP1 BRCT4/5 (549-746), untagged (human, UniProt Q92547 549-746); assay: fluorescence polarisation
[5] = biological target: GST-human TopBP1 BRCT4/5 (549-746) (human, UniProt Q92547 549-746); assay: fluorescence polarisation
[6] = biological target: T2, mouse TopBP1 BRCT4/5 (553-749), untagged (mouse, UniProt Q6ZQF0 553-749); assay: fluorescence polarisation
T2 sequence (looked up): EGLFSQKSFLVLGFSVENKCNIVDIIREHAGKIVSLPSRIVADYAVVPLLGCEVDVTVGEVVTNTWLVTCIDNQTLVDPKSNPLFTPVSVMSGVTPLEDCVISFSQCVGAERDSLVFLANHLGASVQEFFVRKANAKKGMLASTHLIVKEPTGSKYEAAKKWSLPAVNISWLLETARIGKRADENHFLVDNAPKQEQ

[7] = biological target: GST-human TopBP1 BRCT5 S654A (human, UniProt Q92547 641-746, S654A); assay: fluorescence polarisation
[8] = biological target: GST-human TopBP1 BRCT5 K704A (human, UniProt Q92547 641-746, K704A); assay: fluorescence polarisation
[9] = biological target: GST-human TopBP1 BRCT5 R681E/K682E (human, UniProt Q92547 641-746, R681E | K682E); assay: fluorescence polarisation
[10] = biological target: GST-human TopBP1 BRCT5 K686E/K687E (human, UniProt Q92547 641-746, K686E | K687E); assay: fluorescence polarisation
[11] = biological target: GST-human TopBP1 BRCT5 A707K (human, UniProt Q92547 641-746, A707K); assay: fluorescence polarisation
[12] = biological target: GST-human TopBP1 BRCT5 A707D (human, UniProt Q92547 641-746, A707D); assay: fluorescence polarisation
[13] = biological target: GST-human TopBP1 BRCT5 M689A (human, UniProt Q92547 641-746, M689A); assay: fluorescence polarisation
[14] = biological target: GST-human TopBP1 BRCT5 Y678A (human, UniProt Q92547 641-746, Y678A); assay: fluorescence polarisation
[15] = biological target: T1, GST-human TopBP1 BRCT5 (641-746), wild …; assay: fluorescence polarisation; remark: listed apart in the source
[16] = biological target: T1, GST-human TopBP1 BRCT5 (641-746), wild …; assay: fluorescence polarisation; remark: listed apart in the source

T1 sequence (Q92547 641-746): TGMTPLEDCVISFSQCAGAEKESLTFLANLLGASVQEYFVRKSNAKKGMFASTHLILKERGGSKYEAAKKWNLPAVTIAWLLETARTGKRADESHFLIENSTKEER
GST-hTopBP1 BRCT5 WT, sequence (Q92547 641-746): as above
GST-human TopBP1 BRCT5 K704A, sequence (Q92547 641-746 K704A): as the sequence (Q92547 641-746) above, with K64A counted along it
GST-human TopBP1 BRCT5 K686E/K687E, sequence (Q92547 641-746 K686E/K687E): as the sequence (Q92547 641-746) above, with K46E, K47E counted along it
GST-human TopBP1 BRCT5 R681E/K682E, sequence (Q92547 641-746 R681E/K682E): as the sequence (Q92547 641-746) above, with R41E, K42E counted along it
GST-human TopBP1 BRCT5 Y678A, sequence (Q92547 641-746 Y678A): as the sequence (Q92547 641-746) above, with Y38A counted along it
GST-human TopBP1 BRCT5 A707K, sequence (Q92547 641-746 A707K): as the sequence (Q92547 641-746) above, with A67K counted along it
GST-hBRCT5 M689A, sequence (Q92547 641-746 M689A): as the sequence (Q92547 641-746) above, with M49A counted along it
GST-human TopBP1 BRCT5 M689A, sequence (Q92547 641-746 M689A): as the sequence (Q92547 641-746) above, with M49A counted along it
GST-human TopBP1 BRCT5 A707D, sequence (Q92547 641-746 A707D): as the sequence (Q92547 641-746) above, with A67D counted along it
human TopBP1 BRCT4/5 (549-746), untagged, sequence (Q92547 549-746): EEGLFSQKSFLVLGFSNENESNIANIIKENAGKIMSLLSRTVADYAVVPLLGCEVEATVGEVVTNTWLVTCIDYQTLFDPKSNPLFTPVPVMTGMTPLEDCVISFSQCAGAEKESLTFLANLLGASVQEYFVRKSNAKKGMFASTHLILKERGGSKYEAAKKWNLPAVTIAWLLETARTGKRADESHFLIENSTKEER
GST-human TopBP1 BRCT4/5 (549-746), sequence (Q92547 549-746): as above
TopBP1 BRCT4/5, untagged and GST-tagged forms, sequence (Q92547 549-746): as above
GST-human TopBP1 BRCT5 S654A, sequence (Q92547 641-746 S654A): as the sequence (Q92547 641-746) above, with S14A counted along it

KD [1]: weaker; reference 2.6 ± 0.4
Molecule: BLM (Bloom syndrome, RecQ-like helicase) 297-309 (from UniProt P54132) λ phosphatase-treated pSer304 peptide

Kd (GST-hTopBP1 BRCT5 WT): ≥ 300 µM
Molecule: CC(C)C[C@H](NC(=O)[C@H](CC(=O)O)NC(=O)[C@H](CCCCN)NC(=O)[C@H](COP(=O)(O)O)NC(=O)[C@@H](NC(=O)[C@H](CO)NC(=O)[C@H](CC(C)C)NC(=O)[C@@H](NC(=O)[C@H](CC(=O)O)NC(=O)[C@H](CCC(=O)O)NC(=O)[C@H](CCCCN)NC(=S)Nc1ccc2c(c1)C(=O)OC21c2ccc(O)cc2Oc2cc(O)ccc21)C(C)C)[C@@H](C)O)C(N)=O [pSer338] ({FITC}-KEDVLST[pS]KDL-NH2)

Kd [2]: 3 to 6 µM
Molecule: CC[C@H](C)[C@H](NC(=O)[C@@H](NC(=O)[C@H](CCC(=O)O)NC(=O)[C@H](CCC(=O)O)NC(=O)[C@@H]1CCCN1C(=O)[C@H](COP(=O)(O)O)NC(=O)[C@@H]1CCCN1C(=O)[C@@H]1CCCN1C(=O)[C@@H](NC(=O)[C@H](Cc1ccccc1)NC(=O)[C@H](CC(=O)O)NC(=O)[C@@H](NC(=O)[C@H](CC(=O)O)NC(=S)Nc1ccc2c(c1)C(=O)OC21c2ccc(O)cc2Oc2cc(O)ccc21)[C@@H](C)O)C(C)C)[C@@H](C)CC)C(N)=O [pSer304] ({FITC}-DTDFVPP[pS]PEEII-NH2)

Molecule: CC[C@H](C)[C@H](NC(=O)[C@H](Cc1ccccc1)NC(=O)CNC(=S)Nc1ccc2c(c1)C(=O)OC21c2ccc(O)cc2Oc2cc(O)ccc21)C(=O)N[C@@H](CC(=O)O)C(=O)N[C@@H](COP(=O)(O)O)C(=O)N[C@@H](CC(=O)O)C(=O)N[C@H](C(=O)N[C@@H](CC(=O)O)C(=O)N[C@H](C(=O)N[C@@H](CCC(=O)O)C(=O)N[C@@H](CCC(=O)O)C(=O)N[C@@H](CCC(=O)O)C(N)=O)C(C)C)[C@@H](C)OP(=O)(O)O [MDC1, reference compound] ({FITC}-GFID[pS]D[pT]DVEEE-NH2)
Kd (GST-hTopBP1 BRCT5 WT): 15 ± 1 µM | Kd (GST-hBRCT5 M689A): 15 ± 1 µM

Kd (GST-hTopBP1 BRCT5 WT; KD, FP, BLM pSer304 peptide treated with λ phosphatase, 1 hour at 30 °C): ≥ 60 µM
Molecule: CC[C@H](C)[C@H](NC(=O)[C@@H](NC(=O)[C@H](CCC(=O)O)NC(=O)[C@H](CCC(=O)O)NC(=O)[C@@H]1CCCN1C(=O)[C@H](CO)NC(=O)[C@@H]1CCCN1C(=O)[C@@H]1CCCN1C(=O)[C@@H](NC(=O)[C@H](Cc1ccccc1)NC(=O)[C@H](CC(=O)O)NC(=O)[C@@H](NC(=O)[C@H](CC(=O)O)NC(=S)Nc1ccc2c(c1)C(=O)OC21c2ccc(O)cc2Oc2cc(O)ccc21)[C@@H](C)O)C(C)C)[C@@H](C)CC)C(N)=O [Ser304] ({FITC}-DTDFVPPSPEEII-NH2)

Kd [3]: 3.9 ± 0.3 µM | Kd [4]: 3.2 ± 0.8 µM | Kd [5]: 6 ± 1 µM | Kd [6]: 6 ± 2 µM | Kd [7]: 33 ± 3 µM | Kd [8]: 42 ± 3 µM | Kd [9]: 45 ± 2 µM | Kd [10]: 36 ± 3 µM | Kd [11]: 70 ± 20 µM | Kd [12]: 320 ± 40 µM | Kd [13]: 53 ± 4 µM | Kd [14]: 18 ± 2 µM | Kd [15]: 2.6 µM and 3.7 µM
B1: FITC-labelled BLM pSer304 peptide (FITC-DTDFVPPpSPEEII-NH2) (peptide)
peptide: {FITC}-DTDFVPP[pS]PEEII-NH2

Kd [3]: 285 ± 10 µM
B2: FITC-labelled BLM pSer338 peptide (FITC-KEDVLSTpSKDL-NH2) (peptide)
peptide: {FITC}-KEDVLST[pS]KDL-NH2

Kd [16]: 60 ± 10 µM
B3: Unphosphorylated Ser304 BLM peptide (FITC-DTDFVPPSPEEII-NH2) (peptide)
peptide: {FITC}-DTDFVPPSPEEII-NH2
